# Assay outcomes: PubChem, several laboratories
# This is a sample that favours compounds with a hit; in the whole collection about 4.1% have one here.
# KCNK9 block – blocks the human KCNK9 two-pore domain potassium channel | Q9NPC2 | HEK293 KCNK9, FluxOR thallium flux fluorescence; active compounds read low | B-score at 10 µM | actives 1.2% (n = 310,000);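 active = ratio B-score over 3 SD below the library mean, with starting fluorescence within 5 SD of its mean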;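 also: negative B-score means less thallium flux so channel inhibition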
# KCNQ1 block – human KCNQ1 channel inhibition | P51787 | CHO-K1 KCNQ1, FluxOR thallium flux fluorescence; active compounds read high | B-score at 10 µM | actives 1.3% (n = 310,000);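 active = compounds whose thallium flux B-score, printed positive for inhibition, exceeds three library SD while starting fluorescence stays within three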;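 also: channel opened by potassium depolarization with thallium stimulus after 20 min compound exposure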
# Target sequence (P51787 whole entry, looked up): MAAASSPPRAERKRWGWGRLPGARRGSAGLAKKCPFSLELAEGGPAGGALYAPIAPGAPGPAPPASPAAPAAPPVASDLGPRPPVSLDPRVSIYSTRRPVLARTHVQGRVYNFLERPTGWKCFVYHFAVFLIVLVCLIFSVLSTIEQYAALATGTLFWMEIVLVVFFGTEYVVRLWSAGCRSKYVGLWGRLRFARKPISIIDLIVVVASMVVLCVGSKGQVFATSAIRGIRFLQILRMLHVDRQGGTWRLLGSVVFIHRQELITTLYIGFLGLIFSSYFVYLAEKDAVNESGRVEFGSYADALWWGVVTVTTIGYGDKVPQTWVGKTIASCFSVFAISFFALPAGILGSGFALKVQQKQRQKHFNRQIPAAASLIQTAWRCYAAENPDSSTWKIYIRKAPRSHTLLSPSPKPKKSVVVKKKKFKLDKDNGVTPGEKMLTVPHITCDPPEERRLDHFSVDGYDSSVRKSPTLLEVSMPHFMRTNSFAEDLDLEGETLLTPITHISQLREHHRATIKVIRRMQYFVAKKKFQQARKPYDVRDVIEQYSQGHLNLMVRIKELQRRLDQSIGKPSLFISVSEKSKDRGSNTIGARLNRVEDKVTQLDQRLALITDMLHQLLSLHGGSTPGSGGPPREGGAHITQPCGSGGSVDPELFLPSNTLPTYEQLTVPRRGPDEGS
# KCNK3 block – human KCNK3 channel inhibition, primary screen | O14649 | CHO-KCNK3 thallium flux, FluxOR fluorescence; active compounds read low | B-score at 10 µM | actives 0.84% (n = 340,000) | AID 602410;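 active = B-score under library mean minus 4 SD, starting fluorescence ratio at most library mean plus 5 SD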;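 also: more negative B-score means stronger inhibition of thallium flux through KCNK3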
# Cl transport mod – modulates chloride dependent transport by human KCC2 | AID 1456 | actives 2.2% (n = 190,000) | KCC2 cells, thallium flux FluoZin-2 fluorescence | B-score of Tl+ flux slope (higher = more flux/activation; lower = inhibition) at 10 µM;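 active = thallium flux slope and its plate-corrected score both differing from the plate sample mean at a set confidence after two filtering rounds, in either direction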;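 also: slope of fluorescence scaled to starting intensity during 10 to 20 s after thallium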
# KCNQ1 pot – potentiates or activates the human KCNQ1 potassium channel; P51787; CHO-K1 KCNQ1, thallium flux FluxOR fluorescence; active compounds read high; B-score at 10 µM; actives 0.35% (n = 310,000);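 active = fluorescence ratio B-score, a plate-corrected score, at least three library SD, with initial intensity B-score within 5 SD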
#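 Doses: Single concentration per compound, DMSO matched to controls | Test system: KCNQ1-transfected CHO-K1 cells | Timing: 90 min dye loading and 20 min compound exposure, both at room temperature | Measured by: Kinetic FluxOR thallium fluorescence, 10-s 1-Hz baseline, 110-s post-stimulus read | Medium: Assay buffer with matched DMSO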
# hERG protect – shields human hERG channel from block by proarrhythmic agents | Q12809 | CHO-hERG, FluxOR thallium flux, dofetilide IC70 present | activation (rescue from dofetilide block), less the hit threshold, % at 10 µM | actives 0.51% (n = 310,000);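 active = activation above the mean of controls blocked by dofetilide plus 5 SD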;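 also: thallium influx through hERG after potassium depolarization seen as dye fluorescence rise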
# Numbers stand for hits; i = inactive; nt = not tested or not shown.
SMILES,KCNK9 block,KCNQ1 block,KCNK3 block,Cl transport mod,KCNQ1 pot,hERG protect
CCN(CC)c1nc(NN)nc(Nc2ccc(C)c(Cl)c2)n1,i,i,i,nt,i,i
CCc1ccc2[nH]c(C(=O)Nc3ccc(F)cc3Br)cc2c1,i,i,i,nt,8,i
CC(=O)Nc1ccc(NC(=O)C2CCN(C(=O)NC3CCCCC3)CC2)cc1,i,i,i,nt,i,i
FC(F)Sc1nc(-c2ccccc2)c(-c2ccccc2)n1C(F)F,i,9,i,i,i,i
COc1ccc(SC[C@H](Cc2ccccc2)N2CC[C@@H](C(C)(C)C)CCC2=O)cc1,nt,nt,i,nt,nt,nt
CC1CCCN(S(=O)(=O)c2ccc(C(=O)Nc3nnc(-c4ccccn4)o3)cc2)C1 (centres undefined),i,i,i,i,i,i
O=C(c1cc2ccccc2oc1=O)N(Cc1ccco1)C1CCS(=O)(=O)C1 (centres undefined),i,i,i,-4.69,i,i
CCOC(=O)c1c(NC(C)=O)sc2c1CCC(C=NCCCN(CC)CC)=C2Sc1ccccc1,-7.2,i,-9.6,i,i,i
O=C(NCC1CC1(Cl)Cl)Nc1ccc(Cl)c(Cl)c1 (centres undefined),-8.4,i,i,nt,i,i
O=C(NCc1ccccn1)c1ccc(Cn2c(=S)[nH]c3ccc(Br)cc3c2=O)cc1,i,i,i,i,i,i
c1ccc(-c2csc(N3CCN(c4ccccn4)CC3)n2)cc1,-6.66,i,i,i,i,i
O=C(NC(=S)NCCc1ccccc1)c1ccccc1F,i,i,i,nt,i,i
CCOC(=O)[C@H]1[C@H]2COc3ccc(OC)cc3[C@@H]2N2C(=O)CN(Cc3ccc(OC)cc3)C(=O)[C@@]12C,nt,nt,i,nt,nt,nt
Cc1nc2c3cc(F)ccc3n(Cc3ccccc3F)c2s1,-8.04,i,i,i,i,i
N/C(=N\OC(=O)c1ccccc1Br)c1cccc([N+](=O)[O-])c1,-7.13,i,i,nt,i,i
O=C(CSc1nnc(-c2c[nH]c3ccccc23)o1)N1c2ccccc2CCc2ccccc21,i,i,i,i,i,i
COc1ccc(C2=NOC(Cn3nc(C(=O)NCc4ccccc4OC)cc3-c3ccccc3)C2)cc1 (centres undefined),i,i,i,nt,i,i
Cc1cc(C(=O)NNC2CC(=O)N(c3ccc4ccccc4c3)C2=O)c(C)o1 (centres undefined),i,i,i,i,i,5.0
CN(C)c1ccc(CN(C(=O)c2cc3ccccc3oc2=O)C2CCS(=O)(=O)C2)cc1 (centres undefined),i,i,i,nt,i,i
COC(=O)Nc1cccn(Cc2c(Cl)cccc2Cl)c1=O,i,i,i,i,i,i
Cc1c(/C=N/NC(=O)c2cccs2)c2ccccc2n1Cc1ccccc1Cl,-7.7,i,-9.31,i,i,i
CN1C(=O)/C(=C\c2ccc(N(C)C)cc2)OC1=S,i,11,i,nt,i,i
N#C/C(=C\c1ccc(N2CCOCC2)o1)C(=O)Nc1ccc(O)cc1,i,7,i,i,i,i
CC(=O)Nc1ccc(Nc2cc(C)c3ccccc3n2)cc1,i,i,i,nt,i,i
N=NC(=O)c1ccccc1Nc1c(O)[nH]c2ccccc12,nt,nt,i,nt,nt,nt
SMILES,KCNK9 block,KCNQ1 block,KCNK3 block,Cl transport mod,KCNQ1 pot,hERG protect
Cc1cc(OCc2cccc(S(=O)(=O)N3CCOCC3)c2)ccc1Cl,nt,nt,-9.6,nt,nt,nt
CCOC(=O)C1(Cc2cccc(OC)c2)CCCN(C(=O)c2cc(C)on2)C1 (centres undefined),i,i,i,nt,i,i
N/C(=N\OC(=O)c1ccc2ccccc2c1)c1ccccn1,i,i,i,i,i,i
O=C(CCn1c2c(c3ccccc31)CCCC2)NNC(=O)c1ccccc1Cl,i,i,i,i,i,4.7
Cc1cn2c(nc1=O)OC1C(O)C(COC(=O)c3ccccc3)OC12 (centres undefined),i,i,i,nt,i,5.0
O=[N+]([O-])c1ccccc1C1Nc2cccc3cccc(c23)N1,i,6,i,nt,i,i
CCOc1ccccc1C(=O)NC(C(=O)N(C)Cc1ccc2c(c1)OCO2)C(C)C (centres undefined),nt,nt,-9.25,nt,nt,nt
Cc1ccc(C)c(Cc2c(C)nc3c(C(=O)NCc4ccc5c(c4)OCO5)cnn3c2C)c1,-7.8,i,nt,i,i,i
COc1cccc(N2CCN(C(=O)c3nc4nc(C)cc(C)n4n3)CC2)c1,i,i,i,i,i,i
COCCN(CCOC)Cc1c(O)ccc2c1O/C(=C\c1ccco1)C2=O,i,11,i,nt,i,i
CCc1ccc2[nH]c(O)c(N=Nc3nc(-c4ccccc4)cs3)c2c1,i,i,i,i,10,7.2
O=C(c1n[nH]c2ccccc12)N1CCN(c2ccc(F)cc2)CC1,i,i,i,i,i,i
CC1CCC(NC(=O)c2cc(S(=O)(=O)N(C)C)ccc2N2CCCC2)CC1 (centres undefined),i,i,i,nt,i,i
CC(C)(C)OC(=O)CC1(C#N)c2ccccc2C(Br)=CN1C(=O)c1ccccc1 (centres undefined),-7.4,i,i,nt,i,i
COc1ccc(C2/C=C\CN(CC(C)(C)C)CC(=O)N2Cc2ccc(F)cc2)cc1 (centres undefined),i,i,i,i,i,i
O=C(Nn1c(C2CCCCC2)nc2ccccc2c1=O)c1ccc(Cl)c([N+](=O)[O-])c1,i,9,i,i,i,i
CC(Sc1nc2ccccc2c(=O)n1C)C(=O)Nc1ccc2c(c1)OCCO2 (centres undefined),nt,nt,i,nt,nt,nt
O=C(NC1CC1)c1cccc(NC(=O)C2CCN(S(=O)(=O)c3cccc(C(F)(F)F)c3)CC2)c1,nt,nt,i,nt,nt,nt
COc1ccc(C2=Nc3ccccc3C2(O)CCN2C(=O)c3ccccc3C2=O)cc1 (centres undefined),nt,nt,i,nt,nt,nt
C=CCNc1nnc(SCC(=O)N2CCC(C(N)=O)CC2)s1,i,i,i,nt,9,i
O=C(c1ccco1)N1CCN=C1SCc1ccc(F)cc1,i,i,i,i,39,i
CC(C)c1nc(=S)c2ccccc2[nH]1,i,i,i,19,i,i
Cc1nc(CC(=O)NNS(=O)(=O)c2cccc(Cl)c2Cl)cs1,nt,nt,i,nt,nt,nt
O=C(c1cccs1)N1N=C(c2ccccc2)CC1c1ccccc1 (centres undefined),-7.2,i,i,nt,i,i
O=C(NCCCN1CCOCC1)c1cc(-c2ccc(Br)cc2)on1,i,i,i,i,i,i
SMILES,KCNK9 block,KCNQ1 block,KCNK3 block,Cl transport mod,KCNQ1 pot,hERG protect
CC(C)N(Cc1nc(-c2ccc(Cl)cc2)no1)C(=O)c1cccs1,i,i,i,nt,i,i
O=C(c1ccco1)N1CCC(c2nc3c(nnn3Cc3c(Cl)cccc3Cl)c(=O)[nH]2)CC1,i,i,i,nt,i,i
Cc1cc(C2C(=O)NC(=O)C2=O)c(C)cc1Br (centres undefined),nt,nt,i,nt,nt,nt
CN(Cc1ccccc1)C(=O)c1cccc(NC(=O)Cc2ccc(NC(=O)C3CCN(C(=O)C4CCC4)CC3)cc2)c1,nt,nt,i,nt,nt,nt
CCCCN1CCC(=O)C(C(=O)OCC)=C1C(=O)OCC,nt,nt,i,nt,nt,nt
Cc1ccc(S(=O)(=O)N2CCCCC2)cc1C(=O)N1C(C)CCCC1C (centres undefined),nt,nt,i,nt,nt,nt
O=C1c2nc3cc(-c4ccco4)[nH]n3c(=O)c2CN1Cc1ccccc1,i,i,i,i,i,5.0
CC1CN(c2nc3ccccc3nc2C(C#N)C(=O)NCc2ccc3c(c2)OCO3)CC(C)O1 (centres undefined),i,i,i,i,23,i
CCc1ccc(OC(C)C(=O)Nc2ccc(S(=O)(=O)Nc3nccs3)cc2)cc1 (centres undefined),i,i,i,nt,i,i
Cc1cccc(OCc2n[nH]c(=S)n2C2CCCCC2)c1,i,i,i,i,8,i
